Published values collected from several papers.
Protocols differ between the studies behind these lines.
Target: Activin receptor type-1 (ACVR1, Homo sapiens, UniProt Q04771)
Sequence (Q04771 1-509, as in one of the studies): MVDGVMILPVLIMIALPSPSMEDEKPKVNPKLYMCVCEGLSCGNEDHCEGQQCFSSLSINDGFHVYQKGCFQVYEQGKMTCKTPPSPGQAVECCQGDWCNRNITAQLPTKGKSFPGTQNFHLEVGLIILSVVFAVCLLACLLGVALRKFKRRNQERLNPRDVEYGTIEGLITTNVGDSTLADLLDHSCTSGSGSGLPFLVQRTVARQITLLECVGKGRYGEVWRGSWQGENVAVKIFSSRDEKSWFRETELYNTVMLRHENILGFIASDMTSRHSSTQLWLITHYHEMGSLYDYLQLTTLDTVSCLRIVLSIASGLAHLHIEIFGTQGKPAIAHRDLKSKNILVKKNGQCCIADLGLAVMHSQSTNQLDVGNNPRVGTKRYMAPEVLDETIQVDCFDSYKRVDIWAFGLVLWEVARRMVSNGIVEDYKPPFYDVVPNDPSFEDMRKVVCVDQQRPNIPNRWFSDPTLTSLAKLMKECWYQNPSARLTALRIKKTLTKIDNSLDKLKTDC

| SMILES | read-out | mode | method | tested at | quantity | result |
| --- | --- | --- | --- | --- | --- | --- |
| Cn1cncc1[C@](O)(COc1ccc(C#N)cc1-c1ccc(OC(F)(F)F)cc1)c1ccc(C#N)cc1 | cell-free assay | – | competition with immobilised ligand | 1 µM | remaining binding | 78% |
| O=c1[nH]c2ccccc2n1C1CCN(Cc2ccc(-c3[nH]c4cc5ncnc5cc4nc3-c3ccccc3)cc2)CC1 | cell-free assay | – | – | 0.5 µM | remaining signal | 102% |
| Cn1cc(-c2cccc(N3CCc4c(sc5c4CC(C)(C)C5)C3=O)c2CO)cc(Nc2ccncn2)c1=O | enzyme activity | inhibitor | – | 1 µM | inhibition | -1% |
| Cc1nn(C)cc1-c1nc2c(N3CCN(Cc4ccc(Cl)cc4)CC3)c(Cl)cnc2[nH]1 | binding | – | competition with immobilised ligand | 1 µM | remaining binding | 90% |
| COc1ncccc1-c1cnn2ccc(N3CCN(C(=O)OC(C)C)CC3)nc12 | binding | – | competition with immobilised ligand | 1 µM | remaining binding | 72% |
| N#CC1(c2ccccn2)CCN(Cc2cc(C(=O)O)c(=O)n3ccccc23)CC1 | cell-free assay | – | competition with immobilised ligand | 1 µM | remaining binding | 96% |
| CC(C)(C)c1cc(C=C(C#N)C#N)cc(Br)c1O | enzyme activity | inhibitor | – | 0.5 µM | remaining activity | 102% |
| Nc1ncc(-c2nc(N3CCOCC3)nc(N3CCOCC3)n2)c(C(F)F)n1 | cell-free assay | – | competition with immobilised ligand | 10 µM | remaining binding | 83% |
